According to ChEMBL document CHEMBL2331324, “Synthesis and biological evaluation of guanidino analogues of roscovitine” (Eur J Med Chem, 2013):

How the values were obtained:
[1] = biological target: Serine/threonine-protein kinase PAK 4 (Homo sapiens) (UniProt O96013); experiment: Inhibition of recombinant PAK4 (unknown origin) assessed as residual activity using [gamma-33P]ATP as substrate at 1 uM
Method in brief: (§1)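 Selectivity panel run under previously published conditions. Screened at 1 μM in duplicate. Reactions started with [γ-33P]ATP (800 cpm/pmol) at 5, 20 or 50 μM, chosen to be at or below each enzyme's ATP Km. Stopped with phosphoric acid, spotted onto P81 filters. Result expressed as residual kinase activity.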

[2] = biological target: Mitogen-activated protein kinase 13 (Homo sapiens) (UniProt O15264); experiment: Inhibition of recombinant p38 MAPKdelta (unknown origin) assessed as residual activity using [gamma-33P]ATP as substrate at 1 uM
Method in brief: (§2)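 Kinase panel screen with each compound at 1 µM, in duplicate. Reactions were started with [γ-33P]ATP (800 cpm/pmol) at 5, 20 or 50 µM, chosen per enzyme to be at or below its ATP Km. Reactions were stopped with phosphoric acid and spotted onto P81 filters. Results are given as residual kinase activity.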

[3] = biological target: Mitogen-activated protein kinase 11 (Homo sapiens) (UniProt Q15759); experiment: Inhibition of recombinant p38 MAPKbeta (unknown origin) assessed as residual activity using [gamma-33P]ATP as substrate at 1 uM; method in brief: as §2
[4] = biological target: Mitogen-activated protein kinase 14 (Homo sapiens) (UniProt Q16539); experiment: Inhibition of recombinant p38 MAPKalpha (unknown origin) assessed as residual activity using [gamma-33P]ATP as substrate at 1 uM; method in brief: as §2
[5] = biological target: Serine/threonine-protein kinase 26 (Homo sapiens) (UniProt Q9P289); experiment: Inhibition of recombinant MST4 (unknown origin) assessed as residual activity using [gamma-33P]ATP as substrate at 1 uM; method in brief: as §1
[6] = biological target: MAP kinase-interacting serine/threonine-protein kinase 2 (Homo sapiens) (UniProt Q9HBH9); experiment: Inhibition of recombinant MNK2 (unknown origin) assessed as residual activity using [gamma-33P]ATP as substrate at 1 uM; method in brief: as §1
[7] = biological target: Mitogen-activated protein kinase kinase kinase 9 (Homo sapiens) (UniProt P80192); experiment: Inhibition of recombinant MLK1 (unknown origin) assessed as residual activity using [gamma-33P]ATP as substrate at 1 uM; method in brief: as §1
[8] = biological target: Dual specificity mitogen-activated protein kinase kinase 1 (Homo sapiens) (UniProt Q02750); experiment: Inhibition of recombinant MKK1 (unknown origin) assessed as residual activity using [gamma-33P]ATP as substrate at 1 uM; method in brief: as §1
[9] = biological target: Mitogen-activated protein kinase kinase kinase 1 (Homo sapiens) (UniProt Q13233); experiment: Inhibition of recombinant MEKK1 (unknown origin) assessed as residual activity using [gamma-33P]ATP as substrate at 1 uM; method in brief: as §1
[10] = biological target: MAP/microtubule affinity-regulating kinase 3 (Homo sapiens) (UniProt P27448); experiment: Inhibition of recombinant MARK3 (unknown origin) assessed as residual activity using [gamma-33P]ATP as substrate at 1 uM; method in brief: as §1
[11] = biological target: Serine/threonine-protein kinase STK11 (Homo sapiens) (UniProt Q15831); experiment: Inhibition of recombinant LKB1 (unknown origin) assessed as residual activity using [gamma-33P]ATP as substrate at 1 uM; method in brief: as §1
[12] = biological target: Mitogen-activated protein kinase 10 (Homo sapiens) (UniProt P53779); experiment: Inhibition of recombinant JNK3 (unknown origin) assessed as residual activity using [gamma-33P]ATP as substrate at 1 uM; method in brief: as §1
[13] = biological target: Insulin receptor (Homo sapiens) (UniProt P06213); experiment: Inhibition of recombinant IR (unknown origin) assessed as residual activity using [gamma-33P]ATP as substrate at 1 uM
Method in brief: (§3)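 Recombinant kinase panel screened at 1 µM in duplicate. Reactions started with [γ-33P]ATP (800 cpm/pmol) at 5, 20 or 50 µM, chosen to sit at or below each enzyme's ATP Km. Stopped with phosphoric acid and spotted onto P81 filters. Result given as residual kinase activity.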

[14] = biological target: Insulin-like growth factor 1 receptor (Homo sapiens) (UniProt P08069); experiment: Inhibition of recombinant IGF-1R (unknown origin) assessed as residual activity using [gamma-33P]ATP as substrate at 1 uM; method in brief: as §3
[15] = biological target: Serine/threonine-protein kinase Chk1 (Homo sapiens) (UniProt O14757); experiment: Inhibition of recombinant CHK1 (unknown origin) assessed as residual activity using [gamma-33P]ATP as substrate at 1 uM; method in brief: as §3
[16] = biological target: Homeodomain-interacting protein kinase 2 (Homo sapiens) (UniProt Q9H2X6); experiment: Inhibition of recombinant HIPK2 (unknown origin) assessed as residual activity using [gamma-33P]ATP as substrate at 1 uM; method in brief: as §3
[17] = biological target: Rho-associated protein kinase 2 (Homo sapiens) (UniProt O75116); experiment: Inhibition of recombinant ROCK2 (unknown origin) assessed as residual activity using [gamma-33P]ATP as substrate at 1 uM; method in brief: as §1
[18] = biological target: Protein kinase C gamma type (Homo sapiens) (UniProt P05129); experiment: Inhibition of recombinant PKCgamma (unknown origin) assessed as residual activity using [gamma-33P]ATP as substrate at 1 uM; method in brief: as §1
[19] = biological target: Protein kinase C zeta type (Homo sapiens) (UniProt Q05513); experiment: Inhibition of recombinant PKCzeta (unknown origin) assessed as residual activity using [gamma-33P]ATP as substrate at 1 uM; method in brief: as §1
Homo sapiens = species: Homo sapiens; experiment: Inhibition of recombinant PKA (unknown origin) assessed as residual activity using [gamma-33P]ATP as substrate at 1 uM; method in brief: as §1
[20] = biological target: Aurora kinase A (Homo sapiens) (UniProt O14965); experiment: Inhibition of recombinant AURA (unknown origin) assessed as residual activity using [gamma-33P]ATP as substrate at 1 uM; method in brief: as §3
MCF7 = experiment: Ratio of roscovitine IC50 to compound IC50 for human MCF7 cells after 72 hrs by calcien AM dye based fluorescence analysis; assay type: functional
[21] = biological target: Cyclin-dependent kinase 2/cyclin E1 (Homo sapiens) (UniProt P24864+P24941); experiment: Ratio of roscovitine IC50 to compound IC50 for recombinant CDK2/cyclin E (unknown origin); assay type: protein-complex assay
[22] = biological target: Cyclin-dependent kinase 1/cyclin B1 (Homo sapiens) (UniProt P06493+P14635); experiment: Ratio of roscovitine IC50 to compound IC50 for recombinant CDK1/cyclin B (unknown origin); assay type: protein-complex assay
[23] = biological target: Cyclin-dependent kinase 2/cyclin E1 (Homo sapiens, UniProt P24941); experiment: Inhibition of recombinant CDK2/cyclin E (unknown origin) using histone H1 as substrate in presence of [gamma-33P]ATP; assay type: protein-complex assay

Aurora kinase A (Homo sapiens), sequence (O14965 whole entry): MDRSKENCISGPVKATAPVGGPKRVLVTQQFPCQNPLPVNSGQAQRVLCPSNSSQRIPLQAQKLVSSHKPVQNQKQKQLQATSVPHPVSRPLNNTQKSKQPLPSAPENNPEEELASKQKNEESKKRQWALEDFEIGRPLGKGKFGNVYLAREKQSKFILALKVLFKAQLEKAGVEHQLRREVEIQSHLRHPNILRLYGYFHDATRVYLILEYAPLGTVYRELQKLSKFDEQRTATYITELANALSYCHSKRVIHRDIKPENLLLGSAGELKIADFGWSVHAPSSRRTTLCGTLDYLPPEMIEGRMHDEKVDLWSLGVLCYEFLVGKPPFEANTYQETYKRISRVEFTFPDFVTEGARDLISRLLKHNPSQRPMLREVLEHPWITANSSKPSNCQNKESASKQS
Mitogen-activated protein kinase 13 (Homo sapiens), sequence (O15264 whole entry): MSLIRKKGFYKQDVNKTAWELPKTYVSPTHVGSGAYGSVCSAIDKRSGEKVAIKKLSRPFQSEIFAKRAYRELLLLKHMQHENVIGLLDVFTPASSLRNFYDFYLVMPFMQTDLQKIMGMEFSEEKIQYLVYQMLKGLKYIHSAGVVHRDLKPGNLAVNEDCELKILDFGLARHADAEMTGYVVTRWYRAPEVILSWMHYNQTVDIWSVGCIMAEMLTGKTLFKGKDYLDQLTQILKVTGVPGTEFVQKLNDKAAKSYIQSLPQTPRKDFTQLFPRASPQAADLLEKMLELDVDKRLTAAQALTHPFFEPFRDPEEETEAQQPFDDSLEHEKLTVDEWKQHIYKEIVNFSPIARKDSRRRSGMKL
Mitogen-activated protein kinase 10 (Homo sapiens), sequence (P53779 whole entry): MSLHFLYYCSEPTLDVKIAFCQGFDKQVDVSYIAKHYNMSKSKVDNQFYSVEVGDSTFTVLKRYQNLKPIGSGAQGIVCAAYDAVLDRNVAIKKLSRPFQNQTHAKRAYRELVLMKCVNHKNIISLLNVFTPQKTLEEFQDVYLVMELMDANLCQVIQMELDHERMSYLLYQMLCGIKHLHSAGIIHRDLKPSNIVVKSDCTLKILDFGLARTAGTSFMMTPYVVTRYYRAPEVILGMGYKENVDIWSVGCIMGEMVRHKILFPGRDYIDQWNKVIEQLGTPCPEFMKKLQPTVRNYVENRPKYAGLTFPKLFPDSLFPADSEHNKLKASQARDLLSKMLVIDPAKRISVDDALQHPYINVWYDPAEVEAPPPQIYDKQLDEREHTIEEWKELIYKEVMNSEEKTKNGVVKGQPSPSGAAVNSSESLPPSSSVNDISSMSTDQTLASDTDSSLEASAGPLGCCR
Mitogen-activated protein kinase kinase kinase 1 (Homo sapiens), sequence (Q13233 whole entry): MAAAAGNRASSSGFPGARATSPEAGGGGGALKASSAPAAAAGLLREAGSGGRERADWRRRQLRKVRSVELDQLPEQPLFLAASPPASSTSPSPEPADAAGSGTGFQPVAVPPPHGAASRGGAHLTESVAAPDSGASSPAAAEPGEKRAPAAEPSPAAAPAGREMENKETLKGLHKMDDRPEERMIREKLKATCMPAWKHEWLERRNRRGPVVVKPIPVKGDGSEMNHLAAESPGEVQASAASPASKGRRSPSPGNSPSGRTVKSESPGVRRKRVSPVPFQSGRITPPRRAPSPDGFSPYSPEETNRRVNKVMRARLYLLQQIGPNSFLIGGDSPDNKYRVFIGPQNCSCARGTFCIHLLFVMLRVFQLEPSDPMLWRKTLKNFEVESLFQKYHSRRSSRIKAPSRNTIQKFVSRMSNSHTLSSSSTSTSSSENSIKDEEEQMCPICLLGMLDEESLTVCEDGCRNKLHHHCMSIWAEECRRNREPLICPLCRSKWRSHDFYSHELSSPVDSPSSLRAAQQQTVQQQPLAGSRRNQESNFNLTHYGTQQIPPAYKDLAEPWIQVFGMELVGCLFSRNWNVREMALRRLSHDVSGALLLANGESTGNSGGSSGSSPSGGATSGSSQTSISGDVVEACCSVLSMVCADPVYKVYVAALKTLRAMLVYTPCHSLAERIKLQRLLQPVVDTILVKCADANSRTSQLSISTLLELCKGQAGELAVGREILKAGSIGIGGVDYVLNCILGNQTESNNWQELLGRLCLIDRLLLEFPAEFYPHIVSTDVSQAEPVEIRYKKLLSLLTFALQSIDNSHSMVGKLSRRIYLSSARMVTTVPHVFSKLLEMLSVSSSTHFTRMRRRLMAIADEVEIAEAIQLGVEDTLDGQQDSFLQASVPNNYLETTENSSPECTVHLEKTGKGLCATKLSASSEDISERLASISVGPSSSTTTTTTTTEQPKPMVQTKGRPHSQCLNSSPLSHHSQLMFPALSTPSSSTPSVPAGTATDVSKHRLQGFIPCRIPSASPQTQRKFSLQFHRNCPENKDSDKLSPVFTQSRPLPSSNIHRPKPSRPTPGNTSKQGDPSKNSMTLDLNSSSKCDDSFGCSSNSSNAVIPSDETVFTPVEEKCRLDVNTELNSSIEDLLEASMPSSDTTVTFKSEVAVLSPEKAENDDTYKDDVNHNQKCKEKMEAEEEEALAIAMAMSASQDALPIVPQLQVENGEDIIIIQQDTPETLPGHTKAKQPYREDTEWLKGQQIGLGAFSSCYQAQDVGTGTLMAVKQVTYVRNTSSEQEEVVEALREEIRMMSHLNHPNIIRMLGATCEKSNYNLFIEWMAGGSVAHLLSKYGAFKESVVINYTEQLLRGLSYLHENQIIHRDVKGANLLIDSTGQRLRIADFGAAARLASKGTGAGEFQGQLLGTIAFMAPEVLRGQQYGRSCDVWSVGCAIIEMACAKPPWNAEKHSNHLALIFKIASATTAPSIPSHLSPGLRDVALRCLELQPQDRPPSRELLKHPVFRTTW
Rho-associated protein kinase 2 (Homo sapiens), sequence (O75116 whole entry, looked up): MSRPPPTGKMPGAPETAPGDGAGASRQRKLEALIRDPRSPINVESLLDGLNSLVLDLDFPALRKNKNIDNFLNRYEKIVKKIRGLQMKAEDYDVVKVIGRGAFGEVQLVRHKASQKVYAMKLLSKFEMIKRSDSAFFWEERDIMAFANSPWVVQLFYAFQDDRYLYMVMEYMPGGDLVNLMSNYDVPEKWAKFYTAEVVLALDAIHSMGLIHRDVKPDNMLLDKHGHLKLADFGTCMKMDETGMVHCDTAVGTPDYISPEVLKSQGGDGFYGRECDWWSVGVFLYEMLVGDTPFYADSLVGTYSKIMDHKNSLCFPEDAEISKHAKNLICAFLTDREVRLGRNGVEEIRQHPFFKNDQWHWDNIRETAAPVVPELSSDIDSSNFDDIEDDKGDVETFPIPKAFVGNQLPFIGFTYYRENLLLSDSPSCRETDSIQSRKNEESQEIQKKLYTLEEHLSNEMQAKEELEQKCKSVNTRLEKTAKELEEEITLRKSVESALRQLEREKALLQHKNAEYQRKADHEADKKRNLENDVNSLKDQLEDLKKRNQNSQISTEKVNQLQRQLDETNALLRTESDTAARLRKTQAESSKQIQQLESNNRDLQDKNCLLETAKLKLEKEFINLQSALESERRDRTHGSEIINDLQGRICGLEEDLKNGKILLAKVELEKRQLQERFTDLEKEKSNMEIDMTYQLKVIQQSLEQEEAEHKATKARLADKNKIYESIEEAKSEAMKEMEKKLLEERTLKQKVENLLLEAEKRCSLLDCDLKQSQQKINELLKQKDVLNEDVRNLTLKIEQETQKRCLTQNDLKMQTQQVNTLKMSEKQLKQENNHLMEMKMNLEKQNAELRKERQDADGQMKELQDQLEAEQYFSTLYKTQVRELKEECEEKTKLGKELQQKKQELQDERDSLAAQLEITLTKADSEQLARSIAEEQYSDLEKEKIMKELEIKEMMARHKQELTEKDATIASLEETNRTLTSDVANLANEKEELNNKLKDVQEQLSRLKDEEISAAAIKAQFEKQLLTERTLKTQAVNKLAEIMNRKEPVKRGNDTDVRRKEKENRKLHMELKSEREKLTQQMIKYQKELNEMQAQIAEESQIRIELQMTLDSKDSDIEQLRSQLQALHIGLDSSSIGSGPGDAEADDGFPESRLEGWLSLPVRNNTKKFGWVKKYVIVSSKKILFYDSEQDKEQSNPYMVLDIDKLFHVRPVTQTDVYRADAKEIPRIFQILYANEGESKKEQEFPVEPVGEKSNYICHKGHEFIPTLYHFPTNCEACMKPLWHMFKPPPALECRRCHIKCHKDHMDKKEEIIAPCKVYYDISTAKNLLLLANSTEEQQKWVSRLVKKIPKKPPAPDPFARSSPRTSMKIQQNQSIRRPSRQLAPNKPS

| SMILES | Activity [1] [%] | Activity [2] [%] | Activity [3] [%] | Activity [4] [%] | Activity [5] [%] | Activity [6] [%] | Activity [7] [%] | Activity [8] [%] | Activity [9] [%] | Activity [10] [%] | Activity [11] [%] | Activity [12] [%] | Activity [13] [%] | Activity [14] [%] | Activity [15] [%] | Activity [16] [%] | Activity [17] [%] | Activity [18] [%] | Activity [19] [%] | Activity (Homo sapiens) [%] | further results |
| --- | --- | --- | --- | --- | --- | --- | --- | --- | --- | --- | --- | --- | --- | --- | --- | --- | --- | --- | --- | --- | --- |
| CC[C@@H](CO)Nc1nc(NC(=N)N)c2ncn(C(C)C)c2n1 | 12 | 23 | 66 | 82 | 40 | 122 | 31 | 28 | 96 | 17 | 16 | 80 | 3 | 5 | 46 | 6 | 65 | 61 | 61 | 83 | Activity [20]: 30%; Ratio IC50 (MCF7): >10; Ratio IC50 [21]: 4.6; Ratio IC50 [22]: 2.7; IC50 [23]: 37 nM |
| CC[C@H](CO)Nc1nc(NC(=N)N)c2ncn(C(C)C)c2n1 | 15 | 37 | 64 | 87 | 42 | 119 | 25 | 41 | 91 | 24 | 13 | 96 | 5 | 10 | 58 | 8 | 61 | 73 | 68 | 90 | Activity [20]: 39%; IC50 [23]: 140 nM |
